In ChEMBL document CHEMBL1128224 (J Med Chem, 1995):

Legend:
Mu-type opioid receptor = Mu-type opioid receptor (Cavia porcellus, UniProt P97266); test: The opioid receptor affinity(Ki) was evaluated by competition with [3H]DAMGO (mu) on guinea pig brain membranes; set-up: species or system Membrane
[1] = biological target: Kappa-type opioid receptor (Cavia porcellus) (UniProt P41144); test: IC50 ratio was measured on ethylketazocine (Opioid receptor kappa 1) in the guinea pig ileal longitudinal muscle(GPI) preparation
[2] = biological target: Delta-type opioid receptor (Mus musculus) (UniProt P32300); test: IC50 ratio was measured on DADLE (delta) in the mouse vas deferens (MVD) preparation
[3] = biological target: Delta-type opioid receptor (Mus musculus) (UniProt P32300); test: The antagonist potencies mediated through […] were expressed as Ke values calculated on DADLE(delta) in the mouse vas deferens(MVD) preparation; format: functional
How it was run: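 In electrically stimulated mouse vas deferens with DADLE as agonist, antagonist was preincubated 15 min at 100 nM unless otherwise specified. Ke = [antagonist]/(IC50 ratio − 1) from the Schild relationship, averaged over at least three IC50 ratio determinations.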

[4] = biological target: Kappa-type opioid receptor (Cavia porcellus, UniProt P41144); test: The opioid receptor affinity(Ki) was evaluated by competition with 9 (Opioid receptor kappa 1) on guinea pig brain membranes; set-up: species or system Membrane
[5] = biological target: Mu-type opioid receptor (Cavia porcellus) (UniProt P97266); test: IC50 ratio was measured on Morphine(mu) in the guinea pig ileal longitudinal muscle(GPI) preparation; format: tissue-based; conditions: Muscle tissue
[6] = biological target: T1, Opioid receptors; delta & kappa (Homo sapiens) (UniProt P41145+P41143); test: Selectivity as the ratio of IC50 value against delta receptor to that of kappa receptor.; format: protein assay
[7] = biological target: T2, Opioid receptors; mu & delta (Homo sapiens) (UniProt P41143+P35372); test: Selectivity as the ratio of IC50 value against delta receptor to that of mu receptor.; format: protein assay
[8] = biological target: T1, Opioid receptors; delta & kappa (Homo sapiens); test: Selectivity as the ratio of Ki value towards kappa receptor to that of delta 1 receptor.; format: protein assay
[9] = biological target: T2, Opioid receptors; mu & delta (Homo sapiens); test: Selectivity as the ratio of Ki value towards mu receptor to that of delta 1 receptor.; format: protein assay
[10] = biological target: Delta-type opioid receptor (Mus musculus) (UniProt P32300); test: (§1) Antagonist activity against the delta1 opioid receptor using DPDPE as agonist at 20 pmol/kg (icv) was determined as ratio of ED50 of antagonist to the control (ED50 of control = 8.6 (6.5-11.1) nmol/kg); format: functional
Mus musculus [11] = test: Intracerebroventricular dose required to produce an equivalnet antagonism of DPDPE-induced antinociception.; format: functional
How it was run: (§2)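 In the mouse tail-flick assay against DPDPE-induced antinociception, the antagonist was given icv or iv. […] The iv/icv value is the ratio of these two doses.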

Mus musculus [12] = test: Intravenous dose required to produce an equivalnet antagonism of DPDPE-induced antinociception.; format: functional; how it was run: as §2
[13] = biological target: Kappa-type opioid receptor (Mus musculus) (UniProt P33534); test: Antagonist activity against the kappa opioid receptor using U-50,488H as agonist at 20 pmol/kg (icv) was determined as ratio of ED50 of antagonist to the control (ED50 of control = 27.3 (8.5-52.8) umol/kg); format: functional
[14] = biological target: Mu-type opioid receptor (Mus musculus) (UniProt P42866); test: Antagonist activity against the mu opioid receptor using morphine as agonist at 20 pmol/kg (icv) was determined as ratio of ED50 of antagonist to the control (ED50 of control = 9.7 (8.6-10.9) umol/kg); format: functional
[15] = Ratio of iv dose to that of icv.; format: functional; how it was run: as §2
[16] = as §1; format: functional
[17] = biological target: Delta-type opioid receptor (Homo sapiens) (UniProt P41143); conditions: 0.8 umol/kg

N=C(N)NCCC[C@@H](NC(=O)c1cccc2c3c([nH]c12)[C@@H]1Oc2c(O)ccc4c2C12CCN(CC1CC1)C(C4)[C@]2(O)C3)C(=O)O (some centres not stated)
Ki (Mu-type opioid receptor): 333 nM | IC50 ratio [1]: 1.2 | IC50 ratio [2]: 31 | Ke [3]: 3.3 nM | Ki [4]: 188 nM | IC50 ratio [5]: 1.3 | Selectivity [6]: 27 | Selectivity [7]: 24 | Selectivity [8]: 1180 | Selectivity [9]: 2100

O=C(O)c1cccc2c3c([nH]c12)[C@@H]1Oc2c(O)ccc4c2C12CCN(CC1CC1)C(C4)[C@]2(O)C3 (some centres not stated)
Ki (Mu-type opioid receptor): 24 nM | IC50 ratio [1]: 1 | IC50 ratio [2]: 25 | Ke [3]: 0.4 nM | IC50 ratio [5]: 2 | Selectivity [6]: 231 | Selectivity [7]: 122 | Selectivity [8]: 3250 | Selectivity [9]: 1850

O=C(O)CNC(=O)c1cccc2c3c([nH]c12)[C@@H]1Oc2c(O)ccc4c2C12CCN(CC1CC1)C(C4)[C@]2(O)C3 (some centres not stated)
ED50 ratio [10]: 5.3 | Dose (Mus musculus [11]): 4.7 pM/kg | Dose (Mus musculus [12]): 0.53 µM/kg | Ki (Mu-type opioid receptor): 206 nM | ED50 ratio [13]: 0.8 | IC50 ratio [1]: 1.1 | IC50 ratio [2]: 32 | Ke [3]: 3.2 nM | IC50 ratio [5]: 1.5 | ED50 ratio [14]: 0.9 | Selectivity [6]: 30 | Selectivity [7]: 21 | Selectivity [8]: 30000 | Selectivity [9]: 38200 | Ratio [15]: 112766

O=C(O)C[C@@H](NC(=O)c1cccc2c3c([nH]c12)[C@@H]1Oc2c(O)ccc4c2C12CCN(CC1CC1)C(C4)[C@]2(O)C3)C(=O)O (some centres not stated)
Dose (Mus musculus [11]): 12.5 pM/kg | Dose (Mus musculus [12]): 0.62 µM/kg | Ki (Mu-type opioid receptor): 368 nM | IC50 ratio [1]: 2.1 | IC50 ratio [2]: 89 | Ke [3]: 1.1 nM | Ki [4]: 893 nM | IC50 ratio [5]: 1.3 | ED50 ratio [14]: 1 | Selectivity [6]: 30 | Selectivity [7]: 67 | Selectivity [8]: 6250 | Selectivity [9]: 2570 | ED50 ratio [16]: 2.6 | ED50 ratio [17]: 2.3

NCCC[C@@H](NC(=O)c1cccc2c3c([nH]c12)[C@@H]1Oc2c(O)ccc4c2C12CCN(CC1CC1)C(C4)[C@]2(O)C3)C(=O)O (some centres not stated)
Ki (Mu-type opioid receptor): 136 nM | IC50 ratio [1]: 0.9 | IC50 ratio [2]: 58 | Ke [3]: 1.8 nM | Ki [4]: 57 nM | IC50 ratio [5]: 3 | Selectivity [6]: 63 | Selectivity [7]: 20 | Selectivity [8]: 320 | Selectivity [9]: 756

NCCCC[C@@H](NC(=O)c1cccc2c3c([nH]c12)[C@@H]1Oc2c(O)ccc4c2C12CCN(CC1CC1)C(C4)[C@]2(O)C3)C(=O)O (some centres not stated)
Ki (Mu-type opioid receptor): 219 nM | IC50 ratio [1]: 1.1 | IC50 ratio [2]: 20 | Ke [3]: 5.2 nM | Ki [4]: 41 nM | IC50 ratio [5]: 1 | Selectivity [6]: 20 | Selectivity [7]: 20 | Selectivity [8]: 134 | Selectivity [9]: 719

Oc1ccc2c3c1O[C@H]1c4[nH]c5ccccc5c4C[C@@]4(O)[C@@H](C2)N(CC2CC2)CC[C@]314 [NALTRINDOLE]
Dose (Mus musculus [11]): 300 pM/kg | Dose (Mus musculus [12]): 2.19 µM/kg | Ke [3]: 0.2 nM
